Rows were chosen to be rich in hits. Some 6.4% of all compounds tested hit in one or more screens of this group.
CHOP inhibitor – CHOP inhibition in unfolded protein response; inhibition, % at 10 µM; CHO-K1 CHOP-promoter luciferase, tunicamycin-induced, 15-18 h; 220,000 compounds, 3.8% hits; AID 2732;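 active = compounds that reduced the stress-induced luciferase reporter signal by more than about 70% of percent inhibition, limit read from the data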
TbMetRS inhib – Trypanosoma brucei MetRS inhibition | purified T. brucei MetRS, ATP depletion, Kinase-Glo luminescence | inhibition, % at 11.9 µM | 360,000 compounds, 0.4% hits | AID 624268;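 active = inhibition above a per-plate cutoff of the control wells' mean inhibition plus 3 SD, cut at about 5.5% in these data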
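Dosing: 11.9 µM compound single dose, 0.9% DMSO; Assay system: purified T. brucei MetRS enzyme; Measured by: Kinase-Glo luciferase luminescence reporting remaining unconsumed ATP; Schedule: 15 min plus 2 h at 25 °C.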
EBV gp42 block – blocks Epstein-Barr virus glycoprotein 42 binding; Q1HVG2; Fluorescence polarization binding assay, mP read-out; inhibition, % (tested at 21.74 µM); 220,000 compounds, 0.42% hits; AID 1085; in the data active = inhibition above about 50%
Target sequence (Q1HVG2 whole entry, looked up): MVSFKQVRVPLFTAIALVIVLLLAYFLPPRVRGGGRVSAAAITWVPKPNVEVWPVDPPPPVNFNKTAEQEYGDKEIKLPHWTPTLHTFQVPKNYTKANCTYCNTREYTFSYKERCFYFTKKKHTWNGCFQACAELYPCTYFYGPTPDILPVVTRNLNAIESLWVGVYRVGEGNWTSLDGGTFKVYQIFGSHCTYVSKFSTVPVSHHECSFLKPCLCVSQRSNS
WT yeast gro inh – growth inhibition of WT yeast, mitochondrial fusion screen; mitochondrial fusion phenotypic screen, WT strain; inhibition, % at 10 µM; 190,000 compounds, 2.1% hits; AID 1362; in the data active = inhibition above about 58%; tested in S. cerevisiae
NR3A LBD binder – modulates the human NR3A ligand-binding domain. AID 1259313. NR3A LBD differential scanning fluorimetry, Tm shift; 0% = protein alone, 100% = glycine-bound protein. 340,000 compounds, 2.5% hits. Tm shift relative to glycine control, % at 25 µM;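 active = melting temperature shift of at least 10% of the positive control shift, at one fixed dose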
MPTP inh – inhibitors of mitochondrial permeability transition pore | isolated mouse mitochondria, Ca2+ swelling absorbance, 30 min | inhibition, % at 10 µM | 360,000 compounds, 1.4% hits;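 active = inhibition of 50% or more, scaled per plate between neutral and stimulator controls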
Of the large screens only hits and unclear results are named; the others gave an inactive call.

CC(C)Oc1ccc(CNC(=S)Nc2ccccc2)cc1Cl	none (no result: CHOP inhibitor, EBV gp42 block, WT yeast gro inh)
CCCCC(Sc1nc(N)c(NC(=O)c2ccco2)c(=O)[nH]1)C(=O)O (stereo not given)	none (no result: CHOP inhibitor, EBV gp42 block, WT yeast gro inh)
CCOCCn1c(=O)c2c(nc3n2CC(C)CN3Cc2ccccc2)n(C)c1=O (stereo not given)	none (no result: CHOP inhibitor, EBV gp42 block, WT yeast gro inh)
O=C(CN1C(=O)/C(=C/c2ccccc2)SC1=S)NNC(=O)c1ccccc1O	NR3A LBD binder 10
O=C(CCc1ccccc1)Nc1ccccc1	none
CCOc1ccc(NC(=S)Nc2ccc(Br)cc2Cl)cc1	none
O=C(O)c1ccc(N/N=C/c2ccc(-c3ccccc3)cc2)cc1	none
CCOC(=O)/C=C/C(=O)OCC(=O)Nc1c(Cl)cccc1Cl	none
CCCCN(CCCC)CCNC(=O)Cc1nc2c(c(=O)[nH]c(=O)n2C)n1C	WT yeast gro inh 67 (no result: TbMetRS inhib, NR3A LBD binder, MPTP inh)
CC(C)c1cccc(-c2ccc3c(c2)S(=O)(=O)c2cccc(C(=O)NCc4ccco4)c2C3=O)c1	none (no result: CHOP inhibitor, EBV gp42 block, WT yeast gro inh)
Cc1cc(C)c2nc(SCC(=O)NCCC3=CCCCC3)cc(C)c2c1	CHOP inhibitor 92.4
CCCNC(=S)Nc1ccc(Br)cc1	none
Cc1cccc2c1N(CCCOc1ccc(C(C)(C)C)cc1)C(=O)C2=O	WT yeast gro inh 97.1
COc1ccc(C2C(C(C)=O)=C(C)N=c3s/c(=C\c4cc(C)n(C)c4C)c(=O)n32)c(OC)c1 (stereo not given)	EBV gp42 block 92
Cc1cccn2cc(-c3ccc(S(=O)(=O)N4CCOCC4)cc3)nc12	CHOP inhibitor 71
Fc1ccc(N=c2ssnc2Cl)c(F)c1	CHOP inhibitor 82
CC(C)C(=O)Nc1ccc(Nc2ccccc2)cc1	NR3A LBD binder 26
Cc1ccc(C)c(-c2csc(N)c2C(=O)OC(C)C)c1	CHOP inhibitor 80
CCCOc1ccc(-c2nc(C#N)c(N3CCC(C(N)=O)CC3)o2)cc1	WT yeast gro inh 94
O=C(O)CC1Sc2ccccc2NC1=O (stereo not given)	none
Nc1c(-c2ccccc2)cnn1-c1cccc([N+](=O)[O-])c1	none
Cc1ccc(S(=O)(=O)c2c(C)nn(-c3ccccc3)c2OC(=O)c2ccco2)cc1	CHOP inhibitor 103
N#C/C(=C\c1cc(Cl)ccc1O)C(=O)NC1CCCCC1	none
Oc1ccc2ccccc2c1/C=N/c1nc2c(s1)CCCC2	WT yeast gro inh 80
Cc1ccc(-c2noc(CN(C(=O)c3cccc(Br)c3)C(C)C)n2)cc1	CHOP inhibitor 71.4
CCc1cc2ccccc2nc1SCC(=O)Nc1cc(C)on1	none
O=C(Nc1ccc(N2CCCC2)c(Cl)c1)c1ccc([N+](=O)[O-])o1	WT yeast gro inh 86
Cc1c(Cl)cccc1NC(=O)NNC(=O)CCc1ccccc1	none (no result: CHOP inhibitor, EBV gp42 block, WT yeast gro inh)
Clc1ccc(Nc2ccc(-n3ccnc3)nn2)cc1Cl	NR3A LBD binder 19
CCOC(=O)c1c[nH]n(-c2ccccc2)c1=O	none
O=C(Cc1nc2ccccc2[nH]c1=O)c1ccccc1	EBV gp42 block 52
CCc1ccc(NC(=O)NCC2CCN(c3ccc(OC)cc3)C2)cc1 (stereo not given)	none (no result: WT yeast gro inh)
COc1cc(Cl)c(C)cc1NC(=O)CSC1=NCCS1	NR3A LBD binder 20.2 (no result: CHOP inhibitor, EBV gp42 block, WT yeast gro inh)
COC(=O)c1[nH]c2cc(C)ccc2c1NC(=O)CN1CCOCC1	none (no result: WT yeast gro inh)
O=C(C1CCCN(C2CC(=O)N(c3ccc(F)cc3)C2=O)C1)N1CCCC1 (stereo not given)	none (no result: CHOP inhibitor, EBV gp42 block, WT yeast gro inh)
O=C1c2ccccc2N[C@@H]2C=CC[C@@H]2N1O	none (no result: CHOP inhibitor, EBV gp42 block, WT yeast gro inh)
CC(C)S(=O)(=O)c1nsc2nc(=O)c(/C=C3\C=Nc4ccccc43)c(N)n12	NR3A LBD binder 23
Cc1cc(C)cc(-n2nnc(C(=O)NCc3ccccc3)c2N)c1	none
Fc1ccc(-[n+]2nc(Nc3ccccc3)sc2-c2c(Cl)cccc2Cl)cc1	none (no result: CHOP inhibitor, EBV gp42 block, WT yeast gro inh)
CCNc1sc(C(=O)c2cccs2)c(N)c1-c1nc2ccccc2s1	CHOP inhibitor 78.2, NR3A LBD binder 21.2
Cc1ccc(-c2csc(N3CCC(C(N)=O)CC3)n2)cc1	none (no result: CHOP inhibitor, EBV gp42 block, WT yeast gro inh)
CCCOc1cc(C)nc(-c2ccccc2O)n1	CHOP inhibitor 93
COCCN1Cc2cccc(C(=O)Nc3ccc(C)c(C)c3)c2C1=O	none
COC(=O)CC1=NC(=O)CS1	NR3A LBD binder 11.0
S=c1[nH]nc(C2CCCCC2)n1/N=C/c1ccc(Br)cc1	none (no result: CHOP inhibitor, EBV gp42 block, WT yeast gro inh)
C[C@H](CO)N1C[C@H](C)[C@@H](CN(C)C(=O)Nc2ccc3c(c2)OCCO3)OCc2cnnn2CCCC1=O	none (no result: CHOP inhibitor, EBV gp42 block, WT yeast gro inh, NR3A LBD binder)
C[C@@H]1COc2cccc(N3CCN(Cc4ccccc4F)CC3)c2S(=O)(=O)N1	none (no result: CHOP inhibitor, EBV gp42 block, WT yeast gro inh, NR3A LBD binder)
COc1ccc(NC(=O)c2cc3c(=O)n(C)c4ccccc4c3n2C)cc1OC	none
Cc1ccc(C(=O)N(CCCN(C)C)c2nc3ccc(Cl)cc3s2)cc1C	WT yeast gro inh 89
O=[N+]([O-])c1cccc(-c2nc(N3CCOCC3)c3ccccc3n2)c1	none (no result: TbMetRS inhib, NR3A LBD binder, MPTP inh)
Cc1ccc2nc(-c3ccccn3)c(Nc3ccccc3C)n2c1	CHOP inhibitor 76.7, WT yeast gro inh 75.8
CCOC(=O)c1ccc(Nc2nc(C)cc(C)c2C#N)cc1	none
Cc1ccc2cc(CN(CC3CCCO3)C(=O)C(C)C)c(=O)[nH]c2c1 (stereo not given)	none
c1ccc(-c2nnc(CSc3ccc4c(c3)OCCO4)o2)cc1	none
O=C(NCc1ccco1)c1ccc(Cn2c(=S)[nH]c3ccccc3c2=O)cc1	none
CCc1ccc(C(=O)N/N=C/c2cccc3ccccc23)nc1	CHOP inhibitor 79.5, NR3A LBD binder 11.5
COc1ccccc1N(C)S(=O)(=O)c1ccc(C(=O)OCC(=O)c2c[nH]c3ccccc23)cc1	NR3A LBD binder 23
Cc1cc(NC(=O)c2cccc(C(=O)Nc3cc(C)on3)n2)no1	none
O=c1[nH]c(O)c(/C=C2\C=Nc3ccccc32)[nH]1	NR3A LBD binder 31 (no result: WT yeast gro inh)
COc1cccc(CC(=O)Nc2ccc3nc(C)sc3c2)c1	WT yeast gro inh 63.8
S=c1[nH]nc(-c2ccc(Br)cc2)n1Cc1ccccc1	NR3A LBD binder 14.3
COc1ccccc1-c1cc(C(=O)N2CCN(c3ccccc3)CC2)no1	none (no result: CHOP inhibitor, EBV gp42 block, WT yeast gro inh)
O=C(Cn1nnc(-c2ccccc2Cl)n1)N/N=C/c1ccc2c(c1)OCO2	CHOP inhibitor 76.2
COC(=O)c1cnn(-c2ccccc2)c1/C=N/NC(=S)Nc1ccc(Cl)cc1	NR3A LBD binder 13 (no result: WT yeast gro inh)
Cn1nc(C(=O)Nc2cccc(S(=O)(=O)N3CCCC3)c2)c2ccccc2c1=O	none (no result: CHOP inhibitor, EBV gp42 block, WT yeast gro inh)

Screening data as filed in PubChem.
